Here are results for 17 compounds from ChEMBL document CHEMBL1123964, “Potent, long-acting luteinizing hormone-releasing hormone antagonists containing new synthetic amino acids: N,N'-dialkyl-D-homoarginines” (J Med Chem, 1988).

Square brackets hold non-standard residues; d marks the D form. Peptide text beside a SMILES is read from it. dPhe(4-Cl) = N[C@H](Cc1ccc(Cl)cc1)C(=O)O; dPhe(4-F) = N[C@H](Cc1ccc(F)cc1)C(=O)O; d2Nal = N[C@H](Cc1ccc2ccccc2c1)C(=O)O

Assay [1] addresses T1, Gonadotropin-releasing hormone receptor (Rattus norvegicus) (UniProt P30969).
T1 sequence (whole entry): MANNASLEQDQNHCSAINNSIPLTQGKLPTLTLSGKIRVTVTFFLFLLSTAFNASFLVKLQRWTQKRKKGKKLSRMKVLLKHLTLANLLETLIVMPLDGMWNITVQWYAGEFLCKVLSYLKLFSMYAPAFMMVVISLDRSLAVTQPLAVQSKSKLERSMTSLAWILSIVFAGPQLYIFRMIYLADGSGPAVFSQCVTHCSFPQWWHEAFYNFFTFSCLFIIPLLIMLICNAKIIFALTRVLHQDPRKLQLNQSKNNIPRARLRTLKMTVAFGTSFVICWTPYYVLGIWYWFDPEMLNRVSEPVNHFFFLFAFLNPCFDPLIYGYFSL
As to the kind of experiment: Antiovulatory activity on diestrus II following administration as a solution in corn oil (24h earlier) in rat. The format is functional, organism-based. The method, boiled down: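 Female rats with at least two normal 4-day cycles before the test cycle were selected. They received the analogue sc in corn oil at noon on diestrus II, 24 h before the proestrus dosing time. On the morning of expected estrus the oviducts were examined under a dissecting microscope, and freshly ovulated eggs were counted. ED50 was taken from percent ovulating versus log-dose, with 10 rats per dose group and usually three or more dose groups.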

Assay [2] addresses T1, Gonadotropin-releasing hormone receptor (Rattus norvegicus). As to the kind of experiment: Antiovulatory activity on proestrus was measured by administering as a solution in 50% propylene glycol / 0.9% saline in rat. Format: functional.
The target is the same in assay [3]. Kind of assay: Antiovulatory activity on proestrus following administration of solution in corn oil in rat. Format: functional, organism-based. The method, boiled down:
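Rats with at least two normal 4-day cycles were used. They were injected sc with the analogue in corn oil at noon on proestrus, about 2 h before the preovulatory LH-RH surge. Oviducts were removed on the morning of expected estrus and checked microscopically for fresh eggs, which were counted. ED50 came from percent of females ovulating plotted against log-dose, with 10 animals per dose group.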

Regarding `CNC(=NCCCC[C@@H](NC(=O)[C@H](Cc1ccc(O)cc1)NC(=O)[C@H](CO)NC(=O)[C@@H](Cc1c[nH]c2ccccc12)NC(=O)[C@@H](Cc1ccc(Cl)cc1)NC(=O)[C@@H](Cc1ccc(Cl)cc1)NC(C)=O)C(=O)N[C@@H](CC(C)C)C(=O)N[C@@H](CCCN=C(N)N)C(=O)N1CCC[C@H]1C(=O)N[C@H](C)C(N)=O)NC`, the results for the ED50 (ug injection-1) in assay [1], in assay [2] and in assay [3] were 5.6, 1.6 and 1, respectively.

As for `CCNC(=NCCCC[C@@H](NC(=O)[C@H](Cc1ccc(O)cc1)NC(=O)[C@H](CO)NC(=O)[C@@H](Cc1c[nH]c2ccccc12)NC(=O)[C@@H](Cc1ccc(Cl)cc1)NC(=O)[C@@H](Cc1ccc(Cl)cc1)NC(C)=O)C(=O)N[C@@H](CC(C)C)C(=O)NC(CCCN=C(N)N)C(=O)N1CCC[C@H]1C(=O)N[C@H](C)C(N)=O)NCC` (stereo partly specified), the ED50 (ug injection-1) in assay [1] is 3.3; in assay [2], 1.7; in assay [3] it was 1.6.

With `CCNC(=NCCCC[C@@H](NC(=O)[C@H](Cc1ccc(O)cc1)NC(=O)[C@H](CO)NC(=O)[C@@H](Cc1ccc2ccccc2c1)NC(=O)[C@@H](Cc1ccc(Cl)cc1)NC(=O)[C@@H](Cc1ccc2ccccc2c1)NC(C)=O)C(=O)N[C@@H](CC(C)C)C(=O)N[C@@H](CCCN=C(N)N)C(=O)N1CCC[C@H]1C(=O)N[C@H](C)C(N)=O)NCC`, the ED50 (ug injection-1) in assay [3] was 1.7.

In the case of `CC(=O)N[C@H](Cc1ccc2ccccc2c1)C(=O)N[C@H](Cc1ccc(Cl)cc1)C(=O)N[C@H](Cc1cccnc1)C(=O)N[C@@H](CO)C(=O)N[C@@H](Cc1ccc(O)cc1)C(=O)N[C@H](CCCN=C(N)N)C(=O)N[C@@H](CC(C)C)C(=O)N[C@@H](CCCN=C(N)N)C(=O)N1CCC[C@H]1C(=O)N[C@H](C)C(N)=O`, the ED50 (ug injection-1) in assay [2] stood at 0.5; in assay [3], 0.3.

Take `CC(=O)N[C@H](Cc1ccc2ccccc2c1)C(=O)N[C@H](Cc1ccc(F)cc1)C(=O)N[C@H](Cc1c[nH]c2ccccc12)C(=O)N[C@@H](CO)C(=O)N[C@@H](Cc1ccc(O)cc1)C(=O)N[C@H](CCCN=C(N)N)C(=O)N[C@@H](CC(C)C)C(=O)N[C@@H](CCCN=C(N)N)C(=O)N1CCC[C@H]1C(=O)NCC(N)=O` (Ac-[d2Nal][dPhe(4-F)][dW]SY[dR]LRPG-NH2): the figures for the ED50 (ug injection-1) in assay [1], in assay [2] and in assay [3] were 9, 2.4 and 1.1, respectively.

As to `CNC(=NCCCC[C@@H](NC(=O)[C@H](Cc1ccc(O)cc1)NC(=O)[C@H](CO)NC(=O)[C@@H](Cc1c[nH]c2ccccc12)NC(=O)[C@@H](Cc1ccc(F)cc1)NC(=O)[C@@H](Cc1ccc2ccccc2c1)NC(C)=O)C(=O)N[C@@H](CC(C)C)C(=O)N[C@@H](CCCN=C(N)N)C(=O)N1CCC[C@H]1C(=O)NCC(N)=O)NC`, the ED50 (ug injection-1) in assay [1] is 5; in assay [2] it was 1.7; in assay [3] it was 0.8.

As to `CCCNC(=NCCCC[C@@H](NC(=O)[C@H](Cc1ccc(O)cc1)NC(=O)[C@H](CO)NC(=O)[C@@H](Cc1c[nH]c2ccccc12)NC(=O)[C@@H](Cc1ccc(Cl)cc1)NC(=O)[C@@H](Cc1ccc(Cl)cc1)NC(C)=O)C(=O)N[C@@H](CC(C)C)C(=O)N[C@@H](CCCN=C(N)N)C(=O)N1CCC[C@H]1C(=O)NCC(N)=O)NCCC`, the ED50 (ug injection-1) is 16 in assay [1], 2.6 in assay [2] and 2.3 in assay [3].

The compound `CCNC(=NCCCC[C@@H](NC(=O)[C@H](Cc1ccc(O)cc1)NC(=O)[C@H](CO)NC(=O)[C@@H](Cc1c[nH]c2ccccc12)NC(=O)[C@@H](Cc1ccc(Cl)cc1)NC(=O)[C@@H](Cc1c[nH]c2ccccc12)NC(C)=O)C(=O)N[C@@H](CC(C)C)C(=O)N[C@@H](CCCN=C(N)N)C(=O)N1CCC[C@H]1C(=O)NCC(N)=O)NCC` returned an ED50 (ug injection-1) in assay [3] of 3.4.

As for `CCNC(=NCCCC[C@@H](NC(=O)[C@H](Cc1ccc(O)cc1)NC(=O)[C@H](CO)NC(=O)[C@@H](Cc1c[nH]c2ccccc12)NC(=O)[C@@H](Cc1ccc(Cl)cc1)NC(=O)[C@@H](Cc1ccc2ccccc2c1)NC(C)=O)C(=O)N[C@@H](CC(C)C)C(=O)N[C@@H](CCCN=C(N)N)C(=O)N1CCC[C@H]1C(=O)NCC(N)=O)NCC`, the figures for the ED50 (ug injection-1) in assay [1], in assay [2] and in assay [3] were 2.5, 2 and 1, respectively.

For `CCNC(=NCCCC[C@@H](NC(=O)[C@H](Cc1ccc(O)cc1)NC(=O)[C@H](CO)NC(=O)[C@@H](Cc1c[nH]c2ccccc12)NC(=O)[C@@H](Cc1ccc(Cl)cc1)NC(=O)[C@@H](Cc1ccc2ccccc2c1)NC(C)=O)C(=O)N[C@@H](CC(C)C)C(=O)N[C@@H](CCCN=C(N)N)C(=O)N1CCC[C@H]1C(=O)N[C@H](C)C(N)=O)NCC` (stereo in doubt), the ED50 (ug injection-1) was found to be 2.5 in assay [1], 0.7 in assay [2] and 0.5 in assay [3].

As for `CCNC(=NCCCC[C@@H](NC(=O)[C@H](Cc1ccc(O)cc1)NC(=O)[C@H](CO)NC(=O)[C@@H](Cc1c[nH]c2ccccc12)NC(=O)[C@@H](Cc1ccc(Cl)cc1)NC(=O)[C@@H](Cc1ccc(Cl)cc1)NC(C)=O)C(=O)N[C@@H](CC(C)C)C(=O)N[C@@H](CCCN=C(N)N)C(=O)N1CCC[C@H]1C(=O)NCC(N)=O)NCC`, the ED50 (ug injection-1) in assay [1] turned out to be 16; in assay [2], 2; in assay [3] it was 2.4.

With `CCCNC(=NCCCC[C@@H](NC(=O)[C@H](Cc1ccc(O)cc1)NC(=O)[C@H](CO)NC(=O)[C@@H](Cc1c[nH]c2ccccc12)NC(=O)[C@@H](Cc1ccc(Cl)cc1)NC(=O)[C@@H](Cc1ccc(Cl)cc1)NC(C)=O)C(=O)N[C@@H](CC(C)C)C(=O)N[C@@H](CCCN=C(N)N)C(=O)N1CCC[C@H]1C(=O)N[C@H](C)C(N)=O)NCCC`, the values for the ED50 (ug injection-1) in assay [1], in assay [2] and in assay [3] were 14, 2.6 and 2, respectively.

As to `CC(=O)N1CCC[C@H]1C(=O)N[C@H](Cc1ccc(F)cc1)C(=O)N[C@H](Cc1ccc2ccccc2c1)C(=O)N[C@@H](CO)C(=O)NC(Cc1ccc(O)cc1)C(=O)N[C@@H](Cc1ccc2ccccc2c1)C(=O)N[C@@H](CC(C)C)C(=O)N[C@@H](CCCN=C(N)N)C(=O)N1CCC[C@H]1C(=O)NCC(N)=O` (stereo in doubt), the ED50 (ug injection-1) amounted to 140 in assay [1], 2.2 in assay [2] and 3.3 in assay [3].

Regarding `CCCNC(=NCCCC[C@@H](NC(=O)[C@H](Cc1ccc(O)cc1)NC(=O)[C@H](CO)NC(=O)[C@@H](Cc1c[nH]c2ccccc12)NC(=O)[C@@H](Cc1ccc(F)cc1)NC(=O)[C@@H](Cc1ccc2ccccc2c1)NC(C)=O)C(=O)N[C@@H](CC(C)C)C(=O)N[C@@H](CCCN=C(N)N)C(=O)N1CCC[C@H]1C(=O)NCC(N)=O)NCCC`, the values for the ED50 (ug injection-1) in assay [1], in assay [2] and in assay [3] were 12, 2.4 and 4.7, respectively.

Turning to `CC(=O)N[C@H](Cc1ccc(Cl)cc1)C(=O)N[C@H](Cc1ccc(Cl)cc1)C(=O)N[C@H](Cc1c[nH]c2ccccc12)C(=O)N[C@@H](CO)C(=O)N[C@@H](Cc1ccc(O)cc1)C(=O)N[C@H](CCCN=C(N)N)C(=O)N[C@@H](CC(C)C)C(=O)N[C@@H](CCCN=C(N)N)C(=O)N1CCC[C@H]1C(=O)N[C@H](C)C(N)=O` (Ac-[dPhe(4-Cl)][dPhe(4-Cl)][dW]SY[dR]LRP[dA]-NH2), the ED50 (ug injection-1) was found to be 5 in assay [1], 1.7 in assay [2] and 1.2 in assay [3].

As for `CCNC(=NCCCC[C@@H](NC(=O)[C@H](Cc1ccc(O)cc1)NC(=O)[C@H](CO)NC(=O)[C@@H](Cc1c[nH]c2ccccc12)NC(=O)[C@@H](Cc1ccc(F)cc1)NC(=O)[C@@H](Cc1ccc2ccccc2c1)NC(C)=O)C(=O)N[C@@H](CC(C)C)C(=O)N[C@@H](CCCN=C(N)N)C(=O)N1CCC[C@H]1C(=O)NCC(N)=O)NCC`, the ED50 (ug injection-1) in assay [1] was found to be 3.5; in assay [2], 1.6; in assay [3], 1.4.

Turning to `CC(=O)N[C@H](Cc1ccc(Cl)cc1)C(=O)N[C@H](Cc1ccc(Cl)cc1)C(=O)N[C@H](Cc1c[nH]c2ccccc12)C(=O)N[C@@H](CO)C(=O)N[C@@H](Cc1ccc(O)cc1)C(=O)N[C@H](CCCCN=C(N)N)C(=O)N[C@@H](CC(C)C)C(=O)N[C@@H](CCCN=C(N)N)C(=O)N1CCC[C@H]1C(=O)N[C@H](C)C(N)=O`, the ED50 (ug injection-1) in assay [1] was under 8; in assay [2], 1.3; in assay [3] it was 2.
